The results in this text go back to ChEMBL document CHEMBL1944502, “Efficient synthesis and anti-enteroviral activity of 9-arylpurines” (Eur J Med Chem, 2012).

Data set [1] has as its system Vero. Nature of the data set: Cytotoxicity against Coxsackievirus B3 Nancy infected African green monkey Vero cells assessed as change in cell morphology at EC50 after 3 days by microscopic analysis. The class given is cell-based. The settings on record: chlorocebus sabaeus, 72 h. In a few lines: (§1)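 Infected, compound-treated wells were inspected microscopically after the 3-day antiviral incubation. The check looked for virus-induced CPE and for compound-induced alteration of cell morphology, compared with uninfected, untreated control cells.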

Data set [2] is described as follows: Antiviral activity against Coxsackievirus B3 Nancy infected in african green monkey Vero cells assessed as inhibition of virus-induced cell death after 3 days by spectrophotometry based MTS/PMS assay. As to conditions: Enterovirus B, 72 h. It counts as functional, Coxsackievirus B3 (strain Nancy). The procedure, abridged:
(§2)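 Infected cells in 96-well plates received serial compound dilutions plus 100 CCID50 of virus. They were incubated 3 days, until full CPE appeared in untreated virus controls, at 37 °C (35 °C for rhinovirus 14). Viability was read by MTS/PMS at OD 498 nm and converted to % of controls. EC50 was obtained by linear interpolation. Runs were at least triplicate, with microscopic confirmation.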

Data set [3] is described as follows: Cytotoxicity against African green monkey Vero cells after 3 days by spectrophotometry based MTS/PMS assay. The class given is cell-based. The settings on record: chlorocebus sabaeus. The procedure, abridged: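 Uninfected Vero cultures were handled as in the antiviral set-up: serial compound dilutions for 3 days. Overall metabolism was read by MTS/PMS, and raw values were converted to % of controls. CC50 (50% inhibition of cell metabolism) was obtained by linear interpolation. Each experiment was repeated at least three times.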

Data set [4] relates to Coxsackievirus B4. Description: Antiviral activity against Coxsackievirus B4 E2 Edwards infected in african green monkey Vero cells assessed as inhibition of virus-induced cytopathogenicity after 3 days by spectrophotometry based MTS/PMS assay. It counts as functional, organism-based. The settings on record: Enterovirus B, 72 h. The procedure, abridged:
as §2

For data set [5], the system named is rhinovirus B14. Description: Antiviral activity against Human rhinovirus 14 infected in human HeLa cells assessed as inhibition of virus-induced cytopathogenicity after 3 days by spectrophotometry based MTS/PMS assay. The settings on record: Rhinovirus B, 72 h. It counts as functional, organism-based. In a few lines:
as §2

The nature of data set [6]: Antiviral activity against Echovirus 11 Gregory infected in BGM cells assessed as inhibition of virus-induced cell death after 3 days by spectrophotometry based MTS/PMS assay. The class given is functional, Echovirus 11 (strain Gregory). The settings on record: Enterovirus B, 72 h. The procedure, abridged: as §2
For data set [7], the system named is Poliovirus 1. Description: Antiviral activity against Poliovirus type 1 Sabin infected in BGM cells assessed as inhibition of virus-induced cell death after 3 days by spectrophotometry based MTS/PMS assay. The class given is functional. The settings on record: Enterovirus C, 72 h.
Data set [8] concerns Vero. Description: Cytotoxicity against Coxsackievirus B4 E2 Edwards infected african green monkey Vero cells assessed as change in cell morphology at EC50 after 3 days by microscopic analysis. The class given is cell-based. As to conditions: chlorocebus sabaeus, 72 h. In a few lines:
as §1

A short description of data set [9]: Antiviral activity against Enterovirus 71 BRCR infected in human RD cells assessed as inhibition of virus-induced cell death after 3 days by spectrophotometry based MTS/PMS assay. As to conditions: Enterovirus A, 72 h. The class given is functional, Human enterovirus 71 (strain BRCR). In a few lines: as §2
Data set [10] in a line: Antiviral activity against drug-resistant Coxsackievirus B3 Nancy infected in african green monkey Vero cells assessed as inhibition of virus-induced cell death after 3 days by spectrophotometry based MTS/PMS assay. The settings on record: Enterovirus B, 72 h. The class given is functional, Coxsackievirus B3 (strain Nancy).
Data set [11] is described as follows: Cytotoxicity against Echovirus 11 Gregory infected BGM cells assessed as change in cell morphology at EC50 after 3 days by microscopic analysis. It counts as cell-based. The settings on record: chlorocebus aethiops, 72 h. In a few lines:
as §1

Where only a bound is given, the exact number is not on record here.

For the molecule `Cc1nc(Cl)c2ncn(-c3cccc(N4CCOC4=O)c3)c2n1`, the Activity entry in data set [1] is “Non-toxic”. Besides, in [2], the EC50 came out at 10.6 µM and the EC90 came to 15.6 µM. The same molecule registered a CC50 at 72 h in data set [3] above 200 µM.
With `CC(=O)c1cccc(-n2c(=O)[nH]c3c(Cl)nc(C)nc32)c1`, in data set [1], the Activity entry is given as “Non-toxic”. In addition, the half-maximal cytotoxic concentration (CC50) at 72 h in [3] was above 100 µM.
In the case of `Cc1nc(Cl)c2ncn(-c3ccc(N(C)C)cc3)c2n1`, the Activity entry in data set [1] is “Non-toxic”. Further, in data set [2], the EC50 came to 11 µM. Besides, the CC50 at 72 h in [3] is above 100 µM.
In the case of `Cc1nc(Cl)c2[nH]c(=O)n(-c3cccc(N4CCOC4=O)c3)c2n1`, the Activity entry in data set [1] was “Non-toxic”. In data set [2], the 50% effective concentration (EC50) came to 25.4 µM and the EC90 is 33.5 µM. The molecule also came in with a CC50 at 72 h in data set [3] above 200 µM.
On to `CC(=O)N(C)c1cccc(-n2cnc3c(Cl)ncnc32)c1`, for which, in data set [1], the Activity entry was “Non-toxic”. The 50% effective concentration (EC50) in data set [2] worked out at 7.8 µM. Besides, in data set [3], the half-maximal cytotoxic concentration (CC50) at 72 h was above 100 µM.
`O=C1OCCN1c1cccc(-n2c(=O)[nH]c3c(Cl)ncnc32)c1`: the Activity entry in data set [1] and in [8] was “Non-toxic” throughout. Moreover, the EC50 in [4] was 24.1 µM; in [5], above 100 µM; in data set [6], 86.9 µM; in data set [7], above 151 µM; in data set [9] it was above 151 µM; in data set [2], 8.9 µM. Also, the EC90 in data set [2] was 15.3 µM. The molecule also registered a CC50 at 72 h in [3] above 200 µM.
Turning to `Fc1cccc(F)c1[C@@H]1SCc2nc3cc(C(F)(F)F)ccc3n21`, the Activity result in data set [1] is “Non-toxic”. In data set [3], this molecule yielded a CC50 at 72 h above 100 µM.
Take `CN(C)c1cccc(-n2cnc3c(Cl)ncnc32)c1`: the Activity entry in data set [1] and in [8] was “Non-toxic” in each case. Further, the half-maximal effective concentration (EC50) in data set [4] was 6.9 µM; in data set [5] it was above 100 µM; in [6], 12.5 µM; in data set [7], above 100 µM; in data set [9], above 100 µM; in [2], 3.8 µM. Moreover, the EC50 in [10] was above 100 µM. Moreover, the EC90 in data set [2] worked out at 5 µM. This molecule came in with a CC50 at 72 h in [3] above 100 µM.
In the case of `CCN(C(C)=O)c1cccc(-n2cnc3c(Cl)nc(C)nc32)c1`, the Activity result in [1] was “Non-toxic”. Moreover, in data set [2], the EC50 turned out to be 6.1 µM and the EC90 stood at 10.9 µM. Besides, in [3], the CC50 at 72 h is above 200 µM.
In the case of `Cc1nc(Cl)c2nc(OC(=O)Oc3ccccc3)n(-c3cccc(N(C)C)c3)c2n1`, in [2], the EC50 turned out to be 13.6 µM and the EC90 is 14.8 µM. Also, the CC50 at 72 h in [3] worked out at 75.9 µM.
For the molecule `CN(C)c1cccc(-n2c(=O)[nH]c3c(Cl)ncnc32)c1`, the Activity entry in [1] is given as “Non-toxic”. Moreover, in data set [2], the 50% effective concentration (EC50) turned out to be 16 µM and the concentration for an effect of 90% (EC90) was determined as 26 µM. The half-maximal cytotoxic concentration (CC50) at 72 h in [3] is above 100 µM.
On to `CC(=O)c1cccc(-n2cnc3c(Cl)ncnc32)c1`, for which the Activity entry in data set [1] and in data set [8] was “Non-toxic” each time. Besides, the concentration giving a half-maximal response (EC50) in data set [4] is 28.8 µM; in [5], above 100 µM; in [6] it was 21.6 µM; in [7], above 100 µM; in data set [10], above 100 µM. The molecule further yielded a CC50 at 72 h in [3] above 100 µM.
As for `CN(C)c1ccc(-n2cnc3c(Cl)ncnc32)cc1`, the Activity entry in data set [1] is “Non-toxic”. For the same molecule, the EC50 in data set [2] came out at 6.3 µM. The CC50 at 72 h in data set [3] is above 100 µM.
For the molecule `CCN(CC)c1cccc(-n2cnc3c(Cl)ncnc32)c1`, the Activity result in [1] is on record as “Non-toxic”. Also, in [2], the half-maximal effective concentration (EC50) is 15 µM and the 90% effect concentration (EC90) was 23 µM. Further, the CC50 at 72 h in data set [3] is above 100 µM.
Take `Cc1nc(Cl)c2ncn(-c3cccc(N(C)C)c3)c2n1`: in [1], the Activity entry was “Non-toxic”. Moreover, in data set [2], the EC50 amounted to 12 µM and the 90% effect concentration (EC90) amounted to 28 µM. In addition, the CC50 at 72 h in data set [3] is above 100 µM.
In the case of `CC(C)S(=O)(=O)n1c(N)nc2ccc(/C(=N/O)c3ccccc3)cc21` [ENVIROXIME], in data set [1], the Activity result was “Non-toxic”. The same molecule came in with a CC50 at 72 h in data set [3] above 100 µM. The EC50 in data set [10] is 1.3 µM.
As for `CC(=O)Nc1cccc(-n2cnc3c(Cl)nc(C)nc32)c1`, the Activity result in data set [1] is on record as “Non-toxic”. In addition, in [2], the concentration giving a half-maximal response (EC50) was determined as 11.8 µM and the concentration for an effect of 90% (EC90) worked out at 17.5 µM. The molecule also returned a CC50 at 72 h in data set [3] above 200 µM.
As for `CC(=O)Nc1cccc(-n2cnc3c(Cl)ncnc32)c1`, the EC50 in [4] was 12.1 µM; in data set [5] it was above 100 µM; in data set [6], 20.8 µM; in data set [7], above 174 µM; in data set [9], above 174 µM; in [2], 18.5 µM. The EC50 in data set [10] is above 50 µM. Besides, the Activity result in [11] and in [8] was “Non-toxic” each time. Further, in data set [2], the concentration for an effect of 90% (EC90) came out at 24.2 µM. The CC50 at 72 h in [3] is above 174 µM.
`CCOc1ncnc2c1ncn2-c1cccc(NCCO)c1`: in [2], the half-maximal effective concentration (EC50) was above 200 µM and the EC90 was above 200 µM. The molecule also yielded a cytotoxic concentration (CC50) at 72 h in [3] above 200 µM.
For the molecule `CCN(CC)c1cccc(-n2cnc3c(Cl)nc(C)nc32)c1`, the Activity result in data set [1] is reported as “Non-toxic”. In data set [2], the concentration giving a half-maximal response (EC50) is 10 µM and the concentration for an effect of 90% (EC90) was 15 µM. In addition, the CC50 at 72 h in [3] is above 100 µM.
The corresponding values for `CCOC(=O)Oc1nc2c(Cl)nc(C)nc2n1-c1cccc(N(C)C)c1` are “Non-toxic”, 12.6 µM, 19.9 µM and 131 µM.
On the same counts, the results for `O=C1OCCN1c1cccc(-n2cnc3c(Cl)ncnc32)c1` are “Non-toxic”, 33.7 µM, 47.5 µM and above 200 µM.
On the same counts, the results for `Cc1nc(Cl)c2c(n1)n(-c1cccc(N(C)C)c1)c(=O)n2C` are “Non-toxic”, 11.3 µM, 18.2 µM and above 200 µM.
On to `Cc1nc(Cl)c2ncn(-c3cccc(C(C)(C)O)c3)c2n1`, for which, in data set [1], the Activity entry was “Non-toxic”. This molecule yielded a cytotoxic concentration (CC50) at 72 h in data set [3] above 100 µM.
On to `CC(=O)N(CC1CC1)c1cccc(-n2cnc3c(Cl)nc(C)nc32)c1`, for which the Activity result in data set [1] is “Non-toxic”. Moreover, in data set [2], the concentration giving a half-maximal response (EC50) worked out at 34.5 µM and the concentration for an effect of 90% (EC90) is 52.3 µM. The same molecule came in with a CC50 at 72 h in [3] above 200 µM.
As to `Cc1nc(Cl)c2[nH]c(=O)n(-c3cccc(N(C)C)c3)c2n1`, the Activity entry in [1] is on record as “Non-toxic”. In addition, in [2], the 50% effective concentration (EC50) turned out to be 10 µM and the EC90 worked out at 15 µM. The CC50 at 72 h in [3] was above 100 µM.
As to `CC(=O)N(C)c1cccc(-n2cnc3c(Cl)nc(C)nc32)c1`, the Activity result in [1], in data set [11] and in data set [8] was “Non-toxic” in each case. For the same molecule, the 50% effective concentration (EC50) in data set [4] is 13 µM; in [5], above 100 µM; in data set [6], 20 µM; in data set [7], above 158 µM; in [9] it was above 158 µM; in [2], 6.1 µM. In addition, the EC50 in [10] is above 50 µM. Besides, the EC90 in [2] came out at 8.3 µM. For the same molecule, the midpoint of cytotoxicity in [3], the CC50 at 72 h, lay at 307 µM.
